Data reported in article PMC4472004 (Molecular cancer therapeutics, 2014).

Tests used:
[1] = target: PSMA receptor on PC3pip cells (Homo sapiens, UniProt Q04609); experiment: Competitive binding assay
How it was run: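 PC3pip cells (PSMA-transduced PC3; RPMI-1640 with 2 mmol/L L-glutamine and 10% FBS, 37°C, 5% CO2), 5 × 10^5 per tube, incubated 1 h at 37°C with varying test compound concentrations plus 12 nmol/L [3H]-methyl-cysteine urea PSMA radioligand. Cells pelleted at 3,000 × g for 5 min at 4°C and washed 3× with cold PBS. Bound radioactivity by scintillation counting; IC50 from curve fitting.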

PC3pip tumors = experiment: In vivo NIR imaging; set-up: species or system mice; conditions: coinjection; up to 1,000-fold excess of Cys-CO-Glu or PSMA-1; 100-fold excess of ZJ-MCC-Ahx-YYYG

Sequence of PSMA receptor on PC3pip cells (Q04609 whole entry): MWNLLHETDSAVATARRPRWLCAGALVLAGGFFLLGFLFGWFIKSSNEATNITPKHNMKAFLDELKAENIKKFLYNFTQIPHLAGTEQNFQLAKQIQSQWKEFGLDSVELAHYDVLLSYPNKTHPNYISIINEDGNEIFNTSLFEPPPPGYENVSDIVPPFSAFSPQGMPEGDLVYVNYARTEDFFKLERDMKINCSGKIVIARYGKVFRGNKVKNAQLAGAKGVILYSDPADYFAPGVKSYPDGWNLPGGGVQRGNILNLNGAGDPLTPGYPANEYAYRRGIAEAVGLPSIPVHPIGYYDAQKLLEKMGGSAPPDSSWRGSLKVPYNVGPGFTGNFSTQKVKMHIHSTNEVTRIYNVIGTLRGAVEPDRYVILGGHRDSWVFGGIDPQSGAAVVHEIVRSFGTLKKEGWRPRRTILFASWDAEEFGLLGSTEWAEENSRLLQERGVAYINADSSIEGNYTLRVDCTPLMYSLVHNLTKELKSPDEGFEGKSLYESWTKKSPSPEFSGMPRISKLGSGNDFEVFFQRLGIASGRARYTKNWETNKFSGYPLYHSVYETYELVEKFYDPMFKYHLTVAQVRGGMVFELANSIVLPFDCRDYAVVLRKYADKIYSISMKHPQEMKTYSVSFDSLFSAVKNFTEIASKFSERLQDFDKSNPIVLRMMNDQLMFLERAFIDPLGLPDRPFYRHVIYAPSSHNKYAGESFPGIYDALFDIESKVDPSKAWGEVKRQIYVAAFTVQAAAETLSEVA

Glu-CO-Glu'-Amc-Ahx-Glu-Glu-Glu-Lys-NH2 [PSMA-1]
binding affinity better than the parent ligand Cys-CO-Glu ([1]; ratio of IC50 values): 4.3 fold | effectiveness as in vivo competitor of the PSMA-1–NIR probes (PC3pip tumors): unable to achieve effective competition

NCCCC[C@H](NC(=O)N[C@@H](CCC(=O)O)C(=O)O)C(=O)O [Cys-CO-Glu, (S)-2-(3-((S)-5-amino-1-carboxypentyl)ureido)pentanedioic acid]
IC50 [1]: 9.93 ± 0.07 nM | effectiveness as in vivo competitor of the PSMA-1–NIR probes (PC3pip tumors): unable to achieve effective competition
